A selection: hits, their analogues and other compounds. The true share with any hit is near 2.1%.
UCH37 DUB inh: human UCH37 deubiquitinating enzyme inhibition | inhibition, % (test concentration not listed) | hit rate 0.33% among 330,000 | purified proteasome/UCH37, Ub-AMC cleavage fluorescence;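 active means mean inhibition over replicate wells above about 20%, limit read from the data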;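 further: 0% = compound-free wells with enzyme and 100% = wells lacking proteasome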
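Test system – human UCH37 enzyme supplied as purified proteasome complex · Incubation – 30 min preincubation with enzyme, 25 min cleavage at room temperature · Detection – AMC fluorescence from Ub-AMC cleavage, excitation 355 nm, emission 460 nm · Benchmarks – no-proteasome wells (full inhibition) and compound-free wells (no inhibition)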
Beta2AR agonist: activates human beta-2 adrenergic receptor causing internalization | Am2.2-beta2AR cells, FAP receptor internalization, flow cytometry | response, % (test concentration not listed) | P07550 | hit rate 0.43% among 340,000;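 active means response above a set limit, near 3 SD of response in nonfluorescent compounds, cut at about 42% in these data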
PfGluPho inh: PfG6PD (Plasmodium falciparum) enzyme inhibition; hit rate 0.78% among 350,000; PfGluPho enzyme, NADPH resazurin-diaphorase fluorescence; inhibition, % at 20 µM; AID 504690;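 active means inhibition reaching at least a set limit at 20 µM in the primary screen, cut at about 59% in these data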;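 further: 0% = DMSO wells with substrate and 100% = DMSO wells lacking glucose-6-phosphate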
HKDC1 inhibitor: HKDC1 (human) hexokinase inhibition | Q2TB90 | recombinant HKDC1, G6PDH/diaphorase resazurin coupled fluorescence | inhibition, % at 20 µM | hit rate 0.16% among 340,000 | AID 493160;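 active means inhibition above about 35% when tested at 20 µM, limit read from the data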;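 further: plate controls were DMSO wells with enzyme for no effect and DMSO wells lacking enzyme for full effect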
Target sequence (Q2TB90 whole entry, looked up): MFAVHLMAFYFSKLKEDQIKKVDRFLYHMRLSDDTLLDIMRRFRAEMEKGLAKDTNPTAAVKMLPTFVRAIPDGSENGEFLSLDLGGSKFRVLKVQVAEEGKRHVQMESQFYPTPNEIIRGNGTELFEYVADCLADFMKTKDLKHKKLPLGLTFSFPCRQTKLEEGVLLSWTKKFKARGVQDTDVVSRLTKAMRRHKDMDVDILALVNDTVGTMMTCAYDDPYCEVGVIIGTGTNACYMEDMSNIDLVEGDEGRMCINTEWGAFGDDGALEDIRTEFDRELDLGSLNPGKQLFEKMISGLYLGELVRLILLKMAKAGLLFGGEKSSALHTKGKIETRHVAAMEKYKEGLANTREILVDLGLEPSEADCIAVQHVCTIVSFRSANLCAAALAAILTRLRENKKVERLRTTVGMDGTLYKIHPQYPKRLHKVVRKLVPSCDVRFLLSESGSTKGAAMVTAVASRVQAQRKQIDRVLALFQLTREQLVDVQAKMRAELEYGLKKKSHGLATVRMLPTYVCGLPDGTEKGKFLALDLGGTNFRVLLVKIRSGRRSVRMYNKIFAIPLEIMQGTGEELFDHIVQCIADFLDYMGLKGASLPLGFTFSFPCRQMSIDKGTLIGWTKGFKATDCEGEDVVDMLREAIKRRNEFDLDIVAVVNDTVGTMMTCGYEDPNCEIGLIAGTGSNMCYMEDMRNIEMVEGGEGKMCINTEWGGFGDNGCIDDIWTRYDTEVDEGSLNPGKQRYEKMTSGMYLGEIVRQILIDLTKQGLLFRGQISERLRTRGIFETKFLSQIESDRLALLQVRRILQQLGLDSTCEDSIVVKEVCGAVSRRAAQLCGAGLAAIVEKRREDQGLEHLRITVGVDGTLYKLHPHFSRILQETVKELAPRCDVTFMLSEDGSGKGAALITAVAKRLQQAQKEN
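Test system: recombinant HKDC1 (HK5) hexokinase enzyme, produced in-house / Doses: 20 µM test compound, 1% DMSO / Timing: 90 min, room temperature / Detection: G6PDH/diaphorase-coupled fluorescence, 1 mM NADP, 100 µM resazurin, 525/613 nm / Control set: DMSO wells with and without enzyme mix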
aDG glyco up: alpha-DG glycosylation activation. activation, % at 10 µM. Pro5-aDG cells, alpha-DG glycosylation AlphaScreen (IIH6); 0% Pro5, 100% B10-LARGE cell signal. hit rate 0.22% among 360,000. AID 624168;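 active means activation of at least 8% versus controls, or a plate z-score of at least 8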;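 further: Pro5 are CHO cells carrying HIG-tagged alpha-DG that lacks glycosylation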
H9c2 protect: modulators protecting cardiomyocytes from myocardial damage; H9c2 cardiomyocytes, H2O2 injury protection, ATPLite, 2 h; hit rate 0.63% among 360,000; protection from H2O2 cell death, % at 20 µM;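 active means compounds giving at least 50% protection of heart cells from peroxide-induced death in the single-dose screen, raw or plate-pattern-corrected value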;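 further: 0% = DMSO wells with peroxide and 100% = DMSO wells without peroxide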
Beta2AR ag CP1: human beta-2 adrenergic receptor agonism, cherry pick; shares compounds with Beta2AR agonist; Am2.2-beta2AR cells, FAP surface receptor, flow cytometry; hits give low values; percent response (surface receptor), % at 10 µM; hit rate 25% among 1,100;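 active means surface receptor percent response at or below 58%, roughly 3 SD from nonfluorescent compounds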
B2AR FAP counter: counter-screen for beta-2AR agonists: fluorescence in Am2.2 cells. shares compounds with Beta2AR agonist. FAP fluorogen flow cytometry, fluorescence counterscreen; hits give low values. calls only at 10 µM. 1,100 tested, under 10 active. AID 588765;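 active means percent response below a set limit in fluorescence channel 1 and below 50% in channel 8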
* hit, by the source's call; i = inactive; · = no result given; ! = not confirmed by another sample.

SMILES	UCH37 DUB inh	Beta2AR agonist	PfGluPho inh	HKDC1 inhibitor	aDG glyco up	H9c2 protect	Beta2AR ag CP1	B2AR FAP counter
CC(C)c1ccc(OCCCCN2CCCCC2)cc1	3	2	-23	5	1	-5	·	·
NC[C@H](Cc1ccccc1)NCCCCC1CCCCC1	0	-2	-4	-8	0	2	·	·
COc1ccc(OC)c(C2CC(=O)N3CN(c4ccccc4F)CSC3=C2C#N)c1 (stereo not drawn)	6	6	53	11	0	-1	·	·
CCN(CCO)c1ncnc2c1sc1nc(CC(C)C)c3c(c12)CC(C)(C)OC3	-28	23	18	14	0	19	25*	i
COc1ccccc1C(=O)NC(=O)COC(=O)Cc1ccc(F)cc1	1	58*	6	-4	0	39	114	i
CCCC(=O)N1CCN(c2ccc(NC(=O)c3ccc([N+](=O)[O-])o3)cc2Cl)CC1	7	42*	48	15	0	-21	4.8*	i
COc1ccc(C(CCNCc2ccc(F)cc2)c2ccc(F)cc2)cc1 (stereo not drawn)	1	42	-5	2	0	-15	104	i
CNC(=O)N(O)C1N(N=Cc2ccccc2F)C(=S)SC1(C)C (stereo not drawn)	7	·	·	·	·	·	·	·
CCCCCC1CCC(c2n[nH]c(=S)n2C)CC1 (stereo not drawn)	4	-4	0	-3	1	-22	110	i
O=C(c1ccc(OC2CCN(Cc3ccc(C(F)(F)F)cc3)CC2)cc1)N1CCCCC1	-1	62*	16	-1	1	-10	8.5*	i
Cc1[nH]nc(Nc2ccccc2)c1[N+](=O)[O-]	9	-2	10	-4	0	-1	·	·
COc1ccc(C(=O)Nc2nc3cc4c(cc3s2)OCCO4)c(OC)c1	-422	54*	10	4	1	-17	101	i
CN(c1ccccc1)S(=O)(=O)c1cccc(C(=O)Nc2cccc(C(=O)NC3CC3)c2)c1	4	51*	1	0	0	1	13*	i
CCc1ccc(CNC(=O)c2ccc(NC(=O)C3=CSCCO3)cc2)cc1	7	102*	1	-4	0	1	27*	i
C#CCOCCOCCOCCNc1nc(N2CCOCC2)nc(N2CCN(C(=O)[C@H](Cc3cc4ccccc4[nH]3)n3cc([C@@H](N)C(C)CC)nn3)CC2)n1 (stereo partly drawn)	6	0	19	-3	0	14	·	·
CC(=O)c1cccc(S(=O)(=O)N2CCCC(c3nc(-c4ccc(C)o4)no3)C2)c1 (stereo not drawn)	2	54*	17	1	0	5	80	i
COc1ccc(C2CC(c3ccc4ccccc4c3)=NN2C(=O)CNC2CCCCC2)cc1 (stereo not drawn)	-7	5	7	-6	6	-8	·	·
COc1ccc(C(=O)Nc2ccc(C(C)=NNC(=O)c3ccccc3O)cc2)cc1OC	4	·	·	·	·	·	·	·
Clc1ccccc1-c1ncnc2ccc(Br)cc12	1	96*	-6	19	1	-4	115	i
Cc1ccc(CNC(=O)CCCCn2c(=O)[nH]c3ccsc3c2=O)cc1	3	12	2	-2	0	6	121	i
Cc1cc(S(=O)(=O)N2CCCC2)ccc1OCC(=O)Nc1ccccc1	0	7	-1	2	0	-3	104	i
O=[N+]([O-])c1cccc(C=NN2CCN(Cc3ccccc3)CC2)c1	6	·	·	·	·	·	·	·
COC(=O)c1ccc(N2CCCCC2)c(NS(=O)(=O)c2ccc(C)cc2)c1	0	0	2	-2	0	-10	·	·
CC(C)(C)c1ccc(C2CC2C(=O)NN=Cc2ccc[nH]2)cc1 (stereo not drawn)	3	·	·	·	·	·	·	·
N#C/C(=C\c1c(Cl)cccc1Cl)c1nc2ccccc2o1	4	-3	1	0	0	-8	142	i
SMILES	UCH37 DUB inh	Beta2AR agonist	PfGluPho inh	HKDC1 inhibitor	aDG glyco up	H9c2 protect	Beta2AR ag CP1	B2AR FAP counter
O=C(NN=Cc1ccc2cccnc2c1)c1nc2ccccc2c(=O)[nH]1	-63	·	·	·	·	·	·	·
O=C(c1ccc(OC2CCN(Cc3ccccc3C(F)(F)F)CC2)cc1)N1CCCCC1	4	1	15	-1	1	-10	104	i
Cc1ccc([N+](=O)[O-])cc1C=NNc1nnnn1-c1ccccc1	1	·	·	·	·	·	·	·
Cc1onc(-c2ccccc2)c1C(=O)NN=Cc1ccccc1OC(C)C	5	·	·	·	·	·	·	·
O=C(CCc1ccc(S(=O)(=O)N2CCOCC2)cc1)Nc1nc(COc2ccccc2)cs1	2	62*	7	6	1	-6	20*	i
COc1ccc(C(CCNCc2ccccc2)c2ccc(F)cc2)cc1 (stereo not drawn)	4	16	8	-7	2	-11	85	i
CC(=NNC(=O)c1ccc(C)cc1C)c1ccc2c(c1)OCO2	2	·	·	·	·	·	·	·
COc1ccc(C=NNC(=O)c2sccc2C)cc1Cn1nc(C)cc1C	-1	·	·	·	·	·	·	·
Cc1cccc(-c2nnc(SCc3nc4ccccc4[nH]3)n2Cc2ccco2)c1	1	-4	-8	-6	0	1	116	i
CN(C)c1nc(SCc2ccccc2Cl)nc2c1CCCC2	1	43*	-4	1	0	-16	131	i
COc1ccccc1Nc1nc(NCc2ccco2)c2ccccc2n1	-91	8	19	-1	0	-8	125	i
CC1Oc2ccccc2C=C1C=NNC(=O)c1cccnc1 (stereo not drawn)	-42	·	·	·	·	·	·	·
Cc1ccccc1C(=O)OC1CCCN(C)C1 (stereo not drawn)	2	49*	-8	-5	0	11	90	i
O=C(NCC(=O)N(Cc1ccccc1)C(C(=O)NCC1CCCO1)c1ccccc1)c1ccco1 (stereo not drawn)	2	-5	-10	-9	0	33	·	·
CC(C)CNc1ncnc2c1sc1nc(N3CCOCC3)c3c(c12)CC(C)(C)OC3	-2	-7	19	5	1	41	142	i
CN(C(=O)c1ccc(NC(=O)Cc2cccc(NC(=O)C3CCN(C(=O)C4CCCCC4)CC3)c2)cc1)C1CCCC1	2	54*	-12	-3	0	-8	92	i
NC(=O)CC(NC(=O)Cc1ccc(Cl)cc1)c1ccc(NCCCN2CCCC2=O)c([N+](=O)[O-])c1 (stereo not drawn)	6	26	-9	1	0	3	66	i
COC(=O)C1=C(C(=O)OC)C(c2ccccc2O)c2sc(=O)[nH]c2S1 (stereo not drawn)	3	100*	-2	-7	0	2	93	i
COc1ccc(-c2nc3c(n2O)CCCC3=NO)cc1	-28	·	·	·	·	·	·	·
COCC(C)NC(=O)CCS(=O)(=O)c1nc(-c2ccc(OC)cc2)cc(C(F)(F)F)n1 (stereo not drawn)	-5	53*	6	6	0	-21	25*!	i
